Data as given in ChEMBL document CHEMBL1122501, “Potential antiatherosclerotic agents. 2. (Aralkylamino)- and (alkylamino) benzoic acid analogues of cetaben” (1983).
Where “and” joins values, the source holds several entries; their conditions need not be identical. Equal entries are not always repeated.

Experiments:
[1] = molecular target: T1, Sterol O-acyltransferase 1 (Rattus norvegicus) (UniProt O70536); experiment: In vitro inhibitory activity against acyl coenzyme A:cholesterol acyltransferase (ACAT); set-up: concentration or dose not given beside the values; conditions: concentration not given here
T1 sequence (whole entry): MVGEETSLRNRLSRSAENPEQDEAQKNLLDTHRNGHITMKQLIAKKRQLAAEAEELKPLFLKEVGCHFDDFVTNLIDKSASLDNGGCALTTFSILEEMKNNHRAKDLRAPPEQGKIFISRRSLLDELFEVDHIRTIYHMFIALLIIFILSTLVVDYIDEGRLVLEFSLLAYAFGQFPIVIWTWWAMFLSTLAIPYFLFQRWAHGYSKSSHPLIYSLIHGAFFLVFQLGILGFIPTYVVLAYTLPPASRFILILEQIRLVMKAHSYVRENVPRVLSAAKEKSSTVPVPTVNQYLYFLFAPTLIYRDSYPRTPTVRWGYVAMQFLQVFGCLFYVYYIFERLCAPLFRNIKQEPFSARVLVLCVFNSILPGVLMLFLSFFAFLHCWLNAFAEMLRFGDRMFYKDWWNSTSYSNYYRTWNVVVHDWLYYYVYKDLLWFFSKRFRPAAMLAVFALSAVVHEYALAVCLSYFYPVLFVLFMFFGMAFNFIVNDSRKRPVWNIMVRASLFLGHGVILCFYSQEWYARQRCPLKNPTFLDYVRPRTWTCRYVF
Summary of the method: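 ACAT enzyme from rat adrenal homogenate in 0.2 M KH2PO4 buffer pH 7.4, 1000g 15 min 5 °C supernatant (microsomal fraction). Supernatant + BSA (50 mg/mL) + compound at final 5.2 μg/mL + buffer preincubated 10 min 37 °C; [14C]oleoyl-CoA (0.4 μCi) added, 30 min 37 °C. Lipids extracted, TLC; cholesteryl ester zone counted. Mean % inhibition vs no-compound control; Student's t test.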

[2] = tested on: Rattus norvegicus; experiment: In vivo Sterol lowering activity at dose as 0.03 % of the diet.; type: functional
Summary of the method: (§1)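 Male CFE or CD-1 Sprague-Dawley rats, 140-150 g; 8 per control group, 4 per test group. Compound mixed into ground chow (w/w) via MeOH-CHCl3 (1:3) solution, solvent evaporated; controls got solvent-treated chow. Fed ad libitum 5 days, food intake monitored, killed fed and bled. Serum sterols and triglycerides by adapted autoanalyzer methods; mean percent of control, Student's t test.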

[3] = tested on: Rattus norvegicus; experiment: In vivo sterol lowering activity dosed at 0.10 % of the diet; type: functional; summary of the method: as §1
[4] = tested on: Rattus norvegicus; experiment: In vivo triglyceride lowering activity dosed at 0.10 % of the diet; type: functional; summary of the method: as §1
[5] = tested on: Rattus norvegicus; experiment: In vivo Sterol lowering activity at dose as 0.01 % of the diet.; type: functional; summary of the method: as §1
[6] = tested on: Rattus norvegicus; experiment: In vivo Sterol lowering activity at dose as 0.10 % of the diet.; type: functional; summary of the method: as §1
[7] = tested on: Rattus norvegicus; experiment: In vivo triglyceride lowering activity, dosed at 0.03 % of the diet; type: functional; summary of the method: as §1
[8] = tested on: Rattus norvegicus; experiment: In vivo triglyceride lowering activity, dosed at 0.01 % of the diet.; type: functional; summary of the method: as §1
[9] = tested on: Rattus norvegicus; experiment: In vivo Triglyceride lowering activity at dose as 0.01 % of the diet; type: functional; summary of the method: as §1
[10] = tested on: Rattus norvegicus; experiment: In vivo Sterol lowering activity at dose as 0.05 % of the diet; type: functional; summary of the method: as §1
[11] = tested on: Rattus norvegicus; experiment: In vivo triglyceride lowering activity dosed at 0.05 % of the diet; type: functional; summary of the method: as §1

Row | SMILES | inhibition [1] | serum sterol, percent of control [3] | serum triglycerides, percent of control [4] | also measured
1 | CCOC(=O)c1ccc(NCCCc2ccc(Cl)cc2)cc1 | 42% | 76% | 52% | serum sterol level, percent of control [2]: 89%; serum sterol, percent of control [5]: 90%
2 | CCCCCCCCCCCCCNc1ccc(C(=O)O)cc1 | < 29% | – | – | –
3 | O=C(O)c1ccc(NCCCc2ccc(Cl)cc2)cc1 [listing 1 of 2 here] | 18% and 19% | – | – | –
4 | CCCCCCCCCCCCCCCCCCCNc1ccc(C(=O)O)cc1 | < 36% | – | – | –
5 | CN(CCCc1ccc(Cl)cc1)c1ccc(C(=O)O)cc1 | 24% | – | 74% | serum sterol, percent of control [6]: 107%
6 | CCCCCCCCc1ccc(CCCNc2ccc(C(=O)OCC)cc2)s1 | < 57% | <83% | <46% | –
7 | CCOC(=O)c1ccc(NCCCc2c(Cl)cccc2Cl)cc1 | 62% | – | 64% | serum sterol, percent of control [6]: 92%
8 | CCOC(=O)c1ccc(NCCCCCCCCCC/C=C/c2cccs2)cc1 | < 62% | – | – | –
9 | CCOC(=O)c1ccc(NC(=O)/C=C/c2ccc(OC)cc2)cc1 | 52% | – | – | –
10 | CCCCCCCCCC/C=C/CCCNc1ccc(C(=O)O)cc1 | < 46% | – | – | –
11 | CCOC(=O)c1ccc(N(C)CCCc2ccc(Cl)cc2)cc1 | 53% | – | 49% | serum sterol, percent of control [6]: 99%
12 | CCCCCCCCCCCc1nc(CNc2ccc(C(=O)OCC)cc2)c[nH]1 | < 59% | 100% | 83% | –
13 | CCOC(=O)c1ccc(NCCCCCCc2cccs2)cc1 | 63% | – | – | –
14 | CCOC(=O)c1ccc(NCCCCCCCCCCCCc2cccs2)cc1 | < 40% | 103% | <46% | –
15 | CCOC(=O)c1ccc(NCCCCCCCCCC/C=C\c2cccs2)cc1 | < 47% | <82% | 72% | –
16 | CCCCCCCCCCCCCCCCNc1ccc(C(=O)OC)cc1 | 0% | 97% | 85% | –
17 | CCOC(=O)c1ccc(NCCCc2ccc(OC)cc2)cc1 | 54% | 86% | 60% | serum triglycerides, percent of control [7]: 59%; serum sterol level, percent of control [2]: 90%; Diet [8]: 82%; serum sterol, percent of control [5]: 97%
18 | CCCCCCCCCCCCCNc1ccc(C(=O)OCC)cc1 | < 22% | 91% | <70% | –
19 | O=C(O)c1ccc(NCCCc2ccc(Cl)cc2)cc1 [listing 2 of 2 here] | – | 72% | 50% | serum triglycerides, percent of control [7]: 54%; serum sterol level, percent of control [2]: 94%; Diet [8]: 70%; serum sterol, percent of control [5]: 94%
20 | O=C([O-])c1ccc(NCCCc2ccc(Cl)cc2)cc1.[Na+] | – | 84% | 52% | serum triglycerides, percent of control [7]: 60%; serum sterol level, percent of control [2]: 92%; Diet [8]: 72%; serum sterol, percent of control [5]: 94%

Row | SMILES | inhibition [1] | serum sterol, percent of control [3] | serum triglycerides, percent of control [4] | also measured
21 | CCOC(=O)c1ccc(NCCCc2ccc(C)cc2)cc1 | 31% | 122% | 68% | serum triglycerides, percent of control [7]: 54%; serum sterol level, percent of control [2]: 103%; Diet [9]: 72%; serum sterol, percent of control [5]: 127%
22 | CCCCCCCCCCCCCCCCCCNc1ccc(C(=O)O)cc1 | < 60% | – | – | –
23 | CCCCCCCCCCCCCCCCCNc1ccc(C(=O)OCC)cc1 | – | 111% | – | –
24 | CCCCCCCCCCCCCCCCNc1ccc(C(=O)O)cc1 | < 53% | – | – | –
25 | O=C(O)c1ccc(NCCCc2ccc(Cl)c(Cl)c2)cc1 | 19% | 73% | 63% | serum triglycerides, percent of control [7]: 70%; serum sterol level, percent of control [2]: 89%; Diet [8]: 79%; serum sterol, percent of control [5]: 96%
26 | CCOC(=O)c1ccc(NCc2ccc(Cl)cc2)cc1 | 33% | 84% | 50% | serum triglycerides, percent of control [7]: 53%; serum sterol level, percent of control [2]: 86%; Diet [8]: 78%; serum sterol, percent of control [5]: 94%
27 | CC(C(=O)O)c1ccc(NCCCc2ccc(Cl)cc2)cc1 (stereo not given) | 14% | 62% | 33% | serum triglycerides, percent of control [7]: 63%; serum sterol level, percent of control [2]: 96%; Diet [9]: 63%; serum sterol, percent of control [5]: 94%
28 | COc1ccc(/C=C/C(=O)Nc2ccc(C(=O)O)cc2)cc1 | 20% | – | – | –
29 | O=C(O)c1ccc(NCc2ccc(Cl)cc2)cc1 | 15% and 13% | – | – | –
30 | CCCCCCNc1ccc(C(=O)O)cc1 | – | – | – | serum sterol, percent of control [6]: 94%
31 | CCN(CCCc1ccc(Cl)cc1)c1ccc(C(=O)O)cc1 | 52% | – | 68% | serum sterol, percent of control [6]: 83%
32 | C=CCCCCCCCC/C=C/CCCNc1ccc(C(=O)O)cc1 | < 44% | – | – | –
33 | O=C(O)c1ccc(C(=O)O)c(NCCCc2ccc(Cl)cc2)c1 | 0% | – | 51% | serum triglycerides, percent of control [7]: 57%; serum sterol level, percent of control [2]: 100%; serum sterol, percent of control [6]: 103%; Diet [8]: 72%; serum sterol, percent of control [5]: 102%
34 | CCCCCCCCCCCCNc1ccc(C(=O)O)cc1 | < 21% and 17% | – | – | –
35 | O=[N+]([O-])c1ccc(CCCNc2ccccc2)cc1 | 46% | – | 49% | serum triglycerides, percent of control [7]: 61%; serum sterol level, percent of control [2]: 88%; serum sterol, percent of control [6]: 87%; Diet [8]: 90%; serum sterol, percent of control [5]: 90%
36 | COc1ccc(CCC(=O)Nc2ccc(C(=O)O)cc2)cc1 | 0% | – | – | –
37 | C=C(CCCCCCCCCC)CCCCCNc1ccc(C(=O)OCC)cc1 | 9% | <88% | <56% | –
38 | O=C(O)c1ccc(NC/C=C/c2ccc(Cl)cc2)cc1 | 26% | – | 54% | serum triglycerides, percent of control [7]: 48%; serum sterol level, percent of control [2]: 92%; serum sterol, percent of control [6]: 90%; Diet [8]: 95%; serum sterol, percent of control [5]: 83%
39 | CCOC(=O)c1ccc(N(CC)CCCc2ccc(Cl)cc2)cc1 | 48% | – | 67% | serum sterol, percent of control [6]: 86%
40 | O=C(O)c1ccc(NCCCCCCCc2ccccc2)cc1 | 14% | 91% | <71% | Diet [10]: 96%; Diet [11]: <61%
